Laboratory results taken from PMC4872822 (Journal of medicinal chemistry, 2015).
Each block holds one molecule with its values, some of them ahead of it.

Tests used:
h-15-LOX-1 = target: T1, h-15-LOX-1 (Homo sapiens, UniProt P16050); assay: Human 15-LOX-1 screening UV assay; type: biochemical; details: for h-15-LOX-1 inhibition (result in words): SAR comparison, Figure 3, up to 50 μM
T1 sequence (P16050 1-662): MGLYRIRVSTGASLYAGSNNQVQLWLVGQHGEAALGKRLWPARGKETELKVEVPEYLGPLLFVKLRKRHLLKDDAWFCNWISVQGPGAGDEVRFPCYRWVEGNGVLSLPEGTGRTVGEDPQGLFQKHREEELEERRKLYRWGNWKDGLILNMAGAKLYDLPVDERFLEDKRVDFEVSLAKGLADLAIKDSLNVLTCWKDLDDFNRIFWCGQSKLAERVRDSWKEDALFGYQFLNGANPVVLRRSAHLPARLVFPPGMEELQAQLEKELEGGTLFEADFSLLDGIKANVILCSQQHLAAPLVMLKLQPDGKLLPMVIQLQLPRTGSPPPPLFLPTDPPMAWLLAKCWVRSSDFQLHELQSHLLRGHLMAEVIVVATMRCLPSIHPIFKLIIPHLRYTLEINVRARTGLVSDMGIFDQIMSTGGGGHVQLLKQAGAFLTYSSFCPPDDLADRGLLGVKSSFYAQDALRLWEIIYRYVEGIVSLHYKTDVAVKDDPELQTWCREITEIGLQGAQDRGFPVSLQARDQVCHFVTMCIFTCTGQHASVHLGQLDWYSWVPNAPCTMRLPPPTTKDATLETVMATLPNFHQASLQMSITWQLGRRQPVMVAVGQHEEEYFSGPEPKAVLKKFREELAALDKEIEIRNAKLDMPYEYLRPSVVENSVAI

[1] = system: interleukin expression in precision-cut lung slices (PCLS); assay: Gene expression by RT-qPCR in LPS/IFNγ-stimulated precision-cut lung slices; type: cell-based, mouse; details: 20 h with 10 μM linoleic acid, LPS/IFNγ last 4 h
[2] = system: precision-cut lung slices (PCLS); details: LDH release, 1-500 nM with 10 μM linoleic acid for 20 h
[3] = system: interleukin expression in RAW 264.7 cells; assay: Gene expression by RT-qPCR in LPS/IFNγ-stimulated RAW 264.7 cells; type: cell-based, murine; details: RAW 264.7, 20 h with 10 μM linoleic acid, LPS/IFNγ last 4 h
In short: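 Murine macrophages (passage 7–16) in DMEM-GlutaMAX with 10% heat-inactivated FBS, extra 2 mM GlutaMAX and penicillin/streptomycin at 37 °C, 5% CO2, seeded at 20,000 cells/cm2 one day before. Test compound 1–500 nM (final) with 10 μM linoleic acid for 20 h; 10 ng/ml LPS and IFNγ for the last 4 h. Cells were DPBS-washed and total RNA isolated for RT-qPCR. Results are fold change versus the LPS/IFNγ/linoleic acid control.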

interleukin-12 (IL-12) = details: after stimulation with LPS; cited from earlier work

- inhibition at 50 µM (h-15-LOX-1; read-out: inhibition of the enzyme activity at 50 μM): < 50%
Structure (SMILES): CCOC(=O)c1c(C=O)c2ccc(Cl)cc2n1C [Compound 3, Ethyl 6-chloro-3-formyl-1-methyl-1H-indole-2-carboxylate]

- h-15-LOX-1 inhibition (result in words) (h-15-LOX-1): inactive
Structure (SMILES): O=Cc1c(Cl)[nH]c2cc(Cl)ccc12 [Compound 4]

- h-15-LOX-1 inhibition (result in words) (h-15-LOX-1): inactive
Structure (SMILES): O=Cc1c[nH]c2cc(Cl)ccc12 [Compound 5]

- h-15-LOX-1 inhibition (result in words) (h-15-LOX-1): inactive
Structure (SMILES): O=Cc1c(C(=O)O)[nH]c2cc(Cl)ccc12 [Compound 7, 6-chloro-3-formyl-1H-indole-2-carboxylic acid]

- h-15-LOX-1 inhibition (result in words) (h-15-LOX-1): inactive
Structure (SMILES): CC(C)(C)OC(=O)c1cc2ccc(Cl)cc2[nH]1 [Compound 8, tert-butyl 6-chloro-1H-indole-2-carboxylate]

Structure (SMILES): CCOC(=O)c1[nH]c2cc(Cl)ccc2c1C(=O)C[C@@H](C)CCCC(C)C [Compound 14d, (S)-ethyl 6-chloro-3-(3,7-dimethyloctanoyl)-1H-indole-2-carboxylate]
- IL-1β gene expression [1]: small but significant downregulation
- IL-6 gene expression [1]: small but significant downregulation
- IL-10 gene expression [1]: upregulated
- IL-12 gene expression [1]: remained unchanged
- concentration not affecting PCLS viability [2]: ≤ 500 nM
- IL-1β gene expression [3]: did not change
- IL-6 gene expression [3]: did not change
- IL-12 gene expression [3]: did not change

Structure (SMILES): c1ccc2c(c1)SCc1c-2[nH]c2ccccc12 [PD-146176]
- effect on interleukin-12 (IL-12) (interleukin-12 (IL-12)): downregulation of interleukin-12 (IL-12)
